Measurements taken from PMC9059984 (RSC Advances, 2019).
Residue numbers refer to the chain shown, from its start.

How the values were obtained:
Type in all cases: biochemical
[1] = biological target: T1, sDTE (Sinorhizobium sp. D-tagatose 3-epimerase) (Sinorhizobium sp., UniProt Z9YNK1L8X5, M9A); experiment: D-sorbose formation by HPLC, relative activity; conditions: […] g/L D-tagatose, […] Mn2+, […] enzyme, pH […] °C, […] min
T1 sequence (Z9YNK1L8X5 1-293 M9A): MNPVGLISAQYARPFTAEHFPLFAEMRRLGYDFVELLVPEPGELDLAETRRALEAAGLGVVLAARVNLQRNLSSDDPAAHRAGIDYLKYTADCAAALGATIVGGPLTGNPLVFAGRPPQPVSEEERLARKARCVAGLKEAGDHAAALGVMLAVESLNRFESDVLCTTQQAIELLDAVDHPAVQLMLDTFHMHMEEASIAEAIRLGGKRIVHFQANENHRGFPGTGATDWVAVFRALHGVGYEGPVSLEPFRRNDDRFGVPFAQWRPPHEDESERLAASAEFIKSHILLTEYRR

[2] = tested on: sDTE (Sinorhizobium sp. D-tagatose 3-epimerase); experiment: Michaelis-Menten non-linear regression; conditions: optimum pH 8.0 (Tris-HCl) and 50 °C; Mn2+
Summary of the method: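 Enzyme expressed from pET28a(+) in E. coli BL21(DE3) (0.5 mM IPTG, 16 °C, 20 h), purified on Ni-NTA then Resource Q. Standard assay: 20 mM Tris–HCl pH 8.0, 1 μM Mn2+, 0.5 μM enzyme, 50 °C, 10 min; stopped by boiling 5 min; sugars by HPLC-ELSD. Kinetics used four ketose substrates, with Michaelis–Menten non-linear fit; three repeats, mean ± S.D.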

[3] = biological target: T2, sDTE (Sinorhizobium sp. D-tagatose 3-epimerase) (Sinorhizobium sp., UniProt Z9YNK1L8X5, R65G); experiment: D-sorbose formation by HPLC, relative activity; conditions: […] g/L D-tagatose, […] Mn2+, […] enzyme, pH […] °C, […] min
T2 sequence (Z9YNK1L8X5 1-293 R65G): T1 sequence (Z9YNK1L8X5 1-293 M9A) with A9M, R65G

Compound | D-sorbose formation by HPLC, relative activity [1] | Km [2] | D-sorbose formation by HPLC, relative activity [3]
OCC1(O)OC[C@@H](O)[C@H](O)[C@@H]1O (stereo partly drawn) [D-Tagatose] | the mutation of R65G and M9A abolished the catalytic activity toward D-tagatose | 26 ± 1.2 mM | the mutation of R65G and M9A abolished the catalytic activity toward D-tagatose
OCC1(O)OC[C@@H](O)[C@@H](O)[C@@H]1O (stereo partly drawn) [D-Fructose] |  | 54.7 ± 1.3 mM | 
OCC1(O)OC[C@@H](O)[C@H](O)[C@H]1O (stereo partly drawn) [D-Sorbose] |  | 83 ± 4.3 mM | 
O=C(CO)[C@H](O)[C@H](O)[C@H](O)CO [D-Allulose] |  | 39.8 ± 1.7 mM | 
